In brackets after ≈: the same amount, converted by molar mass.
Assays:
[1] = system: Candida albicans; assay: Tested in vitro for minimum inhibitory concentration against Candida albicans 9; format: functional
Method in brief: (§1)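 Yeasts were tested by tube dilution in malt extract broth (pH 4.8), with DMSO-dissolved compounds serially diluted in the broth. Blastospores came from yeast nitrogen base cultures shaken at 37 °C for about 30 h. After 48 h at 30 °C, MIC was read as the lowest concentration without macroscopic growth.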

[2] = system: Candida parapsilosis; assay: Tested in vitro for minimum inhibitory concentration against Candida parapsilosis 39; format: functional; details: Lodderomyces parapsilosis; method in brief: as §1
[3] = system: Microsporum canis; assay: Tested in vitro for minimum inhibitory concentration against Microsporum canis; format: functional
Method in brief: (§2)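 Glass-tube serial dilution in Sabouraud's dextrose broth (pH 6.5), with compounds dissolved in DMSO and diluted in medium. Mycelial inoculum was scraped from 21-day Kimmig agar cultures grown at 30 °C. Incubation was 7 days at 30 °C. MIC was the lowest concentration giving no macroscopically detectable growth.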

[4] = system: Candida albicans; assay: Tested in vitro for minimum inhibitory concentration against Candida albicans 124; format: functional; method in brief: as §1
[5] = system: Trichophyton benhamiae; assay: Tested in vitro for minimum inhibitory concentration against Trichophyton mentagrophytes; format: functional, Arthroderma benhamiae; method in brief: as §2
[6] = system: Sporothrix schenckii; assay: Tested in vitro for minimum inhibitory concentration against Sporothrix schenck ii; format: functional; method in brief: as §2
[7] = system: Aspergillus fumigatus; assay: Tested in vitro for minimum inhibitory concentration against Aspergillus fumigatus; format: functional
Method in brief: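 Broth macrodilution in glass tubes with Sabouraud's dextrose broth (pH 6.5). Compounds were dissolved in DMSO and serially diluted in medium. Inoculum was filamentous fungus harvested by spatula from Kimmig agar cultures grown 21 days at 30 °C. Tubes were incubated 72 h at 30 °C. MIC was the lowest concentration with no macroscopically visible growth.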

Structure (SMILES) | MIC [1] [µg/mL] | MIC [2] [µg/mL] | MIC [3] [µg/mL] | MIC [4] [µg/mL] | MIC [5] [µg/mL] | MIC [6] [µg/mL] | MIC [7] [µg/mL]
Cc1ccc2c(CN(C)C/C=C/C#CC(C)(C)C)cccc2c1 | 12.5 (≈ 40.9 µM) | 0.8 (≈ 2.62 µM) | 0.05 (≈ 0.164 µM) | 25 (≈ 81.8 µM) | 0.01 (≈ 0.0327 µM) | 0.4 (≈ 1.31 µM) | > 200
CN(C/C=C/C#CC(C)(C)C)Cc1cccc2ccc(Cl)cc12 | 3.13 (≈ 9.6 µM) | 0.4 (≈ 1.23 µM) | 0.02 (≈ 0.0614 µM) | 12.5 (≈ 38.4 µM) | 0.02 (≈ 0.0614 µM) | 0.4 (≈ 1.23 µM) | 1.56 (≈ 4.79 µM)
Cc1ccc2cccc(CN(C)C/C=C/C#CC(C)(C)C)c2c1 | 25 (≈ 81.8 µM) | 0.8 (≈ 2.62 µM) | 0.05 (≈ 0.164 µM) | 50 (≈ 164 µM) | 0.01 (≈ 0.0327 µM) | 0.4 (≈ 1.31 µM) | 1.56 (≈ 5.11 µM)
CN(C/C=C/C#CC(C)(C)C)Cc1cc(F)cc2ccccc12 | 0.8 (≈ 2.59 µM) | 0.2 (≈ 0.646 µM) | 0.006 (≈ 0.0194 µM) | 6.25 (≈ 20.2 µM) | 0.006 (≈ 0.0194 µM) | 0.2 (≈ 0.646 µM) | 0.8 (≈ 2.59 µM)
CN(C/C=C/C#CC(C)(C)C)Cc1cccc2c(Cl)csc12 | 0.4 (≈ 1.21 µM) | 0.1 (≈ 0.301 µM) | 0.003 (≈ 0.00904 µM) | 0.8 (≈ 2.41 µM) | 0.0015 (≈ 0.00452 µM) | 0.2 (≈ 0.603 µM) | 0.1 (≈ 0.301 µM)
Cc1cc(CN(C)C/C=C/C#CC(C)(C)C)c2ccccc2c1 | 50 (≈ 164 µM) | 1.56 (≈ 5.11 µM) | 0.02 (≈ 0.0655 µM) | 50 (≈ 164 µM) | 0.01 (≈ 0.0327 µM) | 0.2 (≈ 0.655 µM) | 3.13 (≈ 10.2 µM)
CN(C/C=C/C#CC(C)(C)C)Cc1cccc2ccccc12 [TERBINAFINE] | 6.25 (≈ 21.4 µM) | 0.8 (≈ 2.75 µM) | 0.006 (≈ 0.0206 µM) | 25 (≈ 85.8 µM) | 0.003 (≈ 0.0103 µM) | 0.4 (≈ 1.37 µM) | 0.8 (≈ 2.75 µM)
CN(C/C=C/C#CC(C)(C)C)Cc1cccc2c(F)cc(F)cc12 | 0.8 (≈ 2.44 µM) | 0.1 (≈ 0.305 µM) | 0.003 (≈ 0.00916 µM) | 1.56 (≈ 4.76 µM) | 0.003 (≈ 0.00916 µM) | 0.1 (≈ 0.305 µM) | 0.1 (≈ 0.305 µM)
CN(C/C=C/C#CC(C)(C)C)Cc1cc(C#N)cc2ccccc12 | > 200 | 0.4 (≈ 1.26 µM) | 0.05 (≈ 0.158 µM) | > 200 | 0.05 (≈ 0.158 µM) | > 200 | > 200

The remaining lines, values ahead:

MIC [1] [µg/mL] | MIC [2] [µg/mL] | MIC [3] [µg/mL] | MIC [4] [µg/mL] | MIC [5] [µg/mL] | MIC [6] [µg/mL] | MIC [7] [µg/mL] | Structure (SMILES)
25 (≈ 81.8 µM) | 3.13 (≈ 10.2 µM) | 0.05 (≈ 0.164 µM) | 50 (≈ 164 µM) | 0.02 (≈ 0.0655 µM) | 0.8 (≈ 2.62 µM) | > 200 | Cc1ccc(CN(C)C/C=C/C#CC(C)(C)C)c2ccccc12
1.56 (≈ 5.04 µM) | 0.2 (≈ 0.646 µM) | 0.006 (≈ 0.0194 µM) | 3.13 (≈ 10.1 µM) | 0.006 (≈ 0.0194 µM) | 0.2 (≈ 0.646 µM) | 0.1 (≈ 0.323 µM) | CN(C/C=C/C#CC(C)(C)C)Cc1cccc2c(F)cccc12
0.8 (≈ 2.45 µM) | 0.2 (≈ 0.614 µM) | 0.006 (≈ 0.0184 µM) | 1.56 (≈ 4.79 µM) | 0.003 (≈ 0.00921 µM) | 0.4 (≈ 1.23 µM) | 0.1 (≈ 0.307 µM) | CN(C/C=C/C#CC(C)(C)C)Cc1cccc2c(Cl)cccc12
6.25 (≈ 20.5 µM) | 1.56 (≈ 5.11 µM) | 0.02 (≈ 0.0655 µM) | 12.5 (≈ 40.9 µM) | 0.006 (≈ 0.0196 µM) | 0.4 (≈ 1.31 µM) | 0.8 (≈ 2.62 µM) | Cc1cccc2c(CN(C)C/C=C/C#CC(C)(C)C)cccc12
6.25 (≈ 20.2 µM) | 1.56 (≈ 5.04 µM) | 0.006 (≈ 0.0194 µM) | 25 (≈ 80.8 µM) | 0.006 (≈ 0.0194 µM) | 0.8 (≈ 2.59 µM) | 6.25 (≈ 20.2 µM) | CN(C/C=C/C#CC(C)(C)C)Cc1cccc2cc(F)ccc12
> 200 | 3.13 (≈ 9.89 µM) | 0.4 (≈ 1.26 µM) | > 200 | 0.2 (≈ 0.632 µM) | 6.25 (≈ 19.8 µM) | > 200 | CN(C/C=C/C#CC(C)(C)C)Cc1cccc2c(C#N)cccc12
12.5 (≈ 40.4 µM) | 0.8 (≈ 2.59 µM) | 0.01 (≈ 0.0323 µM) | 25 (≈ 80.8 µM) | 0.01 (≈ 0.0323 µM) | 0.4 (≈ 1.29 µM) | 3.13 (≈ 10.1 µM) | CN(C/C=C/C#CC(C)(C)C)Cc1ccc(F)c2ccccc12
3.13 (≈ 10.1 µM) | 0.4 (≈ 1.29 µM) | 0.006 (≈ 0.0194 µM) | 12.5 (≈ 40.4 µM) | 0.006 (≈ 0.0194 µM) | 0.4 (≈ 1.29 µM) | 0.4 (≈ 1.29 µM) | CN(C/C=C/C#CC(C)(C)C)Cc1cccc2ccc(F)cc12
1.56 (≈ 4.21 µM) | 0.8 (≈ 2.16 µM) | 0.01 (≈ 0.027 µM) | 3.13 (≈ 8.45 µM) | 0.006 (≈ 0.0162 µM) | 0.1 (≈ 0.27 µM) | 1.56 (≈ 4.21 µM) | CN(C/C=C/C#CC(C)(C)C)Cc1cccc2c(Br)cccc12
> 200 | 12.5 (≈ 39.5 µM) | 0.1 (≈ 0.316 µM) | > 200 | 0.2 (≈ 0.632 µM) | > 200 | > 200 | CN(C/C=C/C#CC(C)(C)C)Cc1ccc(C#N)c2ccccc12
